In ChEMBL document CHEMBL3779892, “Increasing the binding affinity of VEGFR-2 inhibitors by extending their hydrophobic interaction with the active site: Design, synthesis and biological evaluation of 1-substituted-4-(4-methoxybenzyl)phthalazine derivatives” (Eur J Med Chem, 2016):

Tests used:
Assay type in all cases: functional
NCI-H23 = experiment: Growth inhibition of human NCI-H23 cells at 10 uM after 48 hrs by sulforhodamine B assay; conditions: NCI-H23, 48 h, read-out: GI
Method in brief: (§1)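 Run at NCI on the 60-line panel. Cells grown in RPMI 1640 with 5% FBS and 2 mM L-glutamine, plated at 5000–40,000 cells/well by doubling time, and held 24 h at 37 °C before dosing. Drug (DMSO stock) given at a single final 10 µM in triplicate wells for 48 h. Adherent cells fixed with cold TCA (10% final), suspension cells with 16% TCA. SRB stain read at 515 nm. Percent growth from Tz, C and Ti.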

NCI-H322M = experiment: Growth inhibition of human NCI-H322M cells at 10 uM after 48 hrs by sulforhodamine B assay; conditions: read-out: GI; method in brief: as §1
[1] = Growth inhibition of human SKOV3 cells at 10 uM after 48 hrs by sulforhodamine B assay; conditions: SK-OV-3, 48 h, read-out: GI; method in brief: as §1
K562 = experiment: Growth inhibition of human K562 cells at 10 uM after 48 hrs by sulforhodamine B assay; conditions: K562, 48 h, read-out: GI; method in brief: as §1
SK-MEL-5 = experiment: Growth inhibition of human SK-MEL-5 cells at 10 uM after 48 hrs by sulforhodamine B assay; conditions: SK-MEL-5, 48 h, read-out: GI; method in brief: as §1
A498 = experiment: Growth inhibition of human A498 cells at 10 uM after 48 hrs by sulforhodamine B assay; conditions: A498, 48 h, read-out: GI; method in brief: as §1
[2] = Growth inhibition of human SNB19 cells at 10 uM after 48 hrs by sulforhodamine B assay; conditions: SNB-19, 48 h, read-out: GI; method in brief: as §1
[3] = Growth inhibition of human SNB75 cells at 10 uM after 48 hrs by sulforhodamine B assay; conditions: SNB-75, 48 h, read-out: GI; method in brief: as §1
[4] = Growth inhibition of human OVCAR8 cells at 10 uM after 48 hrs by sulforhodamine B assay; conditions: OVCAR-8, 48 h, read-out: GI; method in brief: as §1
[5] = Growth inhibition of human SF268 cells at 10 uM after 48 hrs by sulforhodamine B assay; conditions: SF-268, 48 h, read-out: GI; method in brief: as §1
[6] = Growth inhibition of human SF539 cells at 10 uM after 48 hrs by sulforhodamine B assay; conditions: SF-539, 48 h, read-out: GI; method in brief: as §1
[7] = Growth inhibition of human HOP92 cells at 10 uM after 48 hrs by sulforhodamine B assay; conditions: HOP-92, 48 h, read-out: GI; method in brief: as §1
[8] = Growth inhibition of human IGROV1 cells at 10 uM after 48 hrs by sulforhodamine B assay; conditions: IGROV-1, 48 h, read-out: GI; method in brief: as §1
MCF7 = experiment: Growth inhibition of human MCF7 cells at 10 uM after 48 hrs by sulforhodamine B assay; conditions: MCF7, 48 h, read-out: GI; method in brief: as §1
SN12C = experiment: Growth inhibition of human SN12C cells at 10 uM after 48 hrs by sulforhodamine B assay; conditions: read-out: GI; method in brief: as §1
[9] = Growth inhibition of human RXF393 cells at 10 uM after 48 hrs by sulforhodamine B assay; conditions: RXF 393, 48 h, read-out: GI; method in brief: as §1
[10] = Growth inhibition of human HCC2998 cells at 10 uM after 48 hrs by sulforhodamine B assay; conditions: HCC 2998, 48 h, read-out: GI; method in brief: as §1
[11] = Growth inhibition of human OVCAR5 cells at 10 uM after 48 hrs by sulforhodamine B assay; conditions: OVCAR-5, 48 h, read-out: GI; method in brief: as §1
HT-29 = experiment: Growth inhibition of human HT-29 cells at 10 uM after 48 hrs by sulforhodamine B assay; conditions: HT-29, 48 h, read-out: GI; method in brief: as §1
[12] = Growth inhibition of human DU145 cells at 10 uM after 48 hrs by sulforhodamine B assay; conditions: DU-145, 48 h, read-out: GI; method in brief: as §1
[13] = Growth inhibition of human Caki1 cells at 10 uM after 48 hrs by sulforhodamine B assay; conditions: CAKI-1, 48 h, read-out: GI; method in brief: as §1
U-251 = experiment: Growth inhibition of human U251 cells at 10 uM after 48 hrs by sulforhodamine B assay; conditions: U-251, 48 h, read-out: GI
Method in brief: (§2)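 NCI-60 panel, adherent cells grown in RPMI 1640 with 5% FBS and 2 mM L-glutamine, plated at 5000–40,000 cells/well and preincubated 24 h at 37 °C, 5% CO2. 10 µM final compound from DMSO stock, triplicate wells, 48 h. Fixed with cold TCA (10% final, 60 min, 4 °C) and stained with 0.4% SRB. Absorbance read at 515 nm; growth calculated against time-zero and control wells.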

[14] = Growth inhibition of human COLO205 cells at 10 uM after 48 hrs by sulforhodamine B assay; conditions: COLO 205, 48 h, read-out: GI; method in brief: as §1
SK-MEL-28 = experiment: Growth inhibition of human SK-MEL-28 cells at 10 uM after 48 hrs by sulforhodamine B assay; conditions: SK-MEL-28, 48 h, read-out: GI; method in brief: as §1
[15] = Growth inhibition of human UACC257 cells at 10 uM after 48 hrs by sulforhodamine B assay; conditions: UACC-257, 48 h, read-out: GI; method in brief: as §2
[16] = Growth inhibition of human OVCAR4 cells at 10 uM after 48 hrs by sulforhodamine B assay; conditions: OVCAR-4, 48 h, read-out: GI; method in brief: as §1
T47D = experiment: Growth inhibition of human T47D cells at 10 uM after 48 hrs by sulforhodamine B assay; conditions: read-out: GI; method in brief: as §2
[17] = Growth inhibition of human HCT116 cells at 10 uM after 48 hrs by sulforhodamine B assay; conditions: HCT-116, 48 h, read-out: GI; method in brief: as §1
MDA-MB-231 = experiment: Growth inhibition of human MDA-MB-231 cells at 10 uM after 48 hrs by sulforhodamine B assay; conditions: MDA-MB-231, 48 h, read-out: GI; method in brief: as §1
[18] = Growth inhibition of human RPMI8226 cells at 10 uM after 48 hrs by sulforhodamine B assay; conditions: RPMI-8226, 48 h, read-out: GI; method in brief: as §1
SR = experiment: Growth inhibition of human SR cells at 10 uM after 48 hrs by sulforhodamine B assay; conditions: read-out: GI
Method in brief: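 NCI-60 screen. Cells were grown in RPMI 1640 with 5% FBS and 2 mM L-glutamine, plated at 5000–40,000 cells/well and held 24 h at 37 °C, 5% CO2. Single 10 µM final dose from DMSO stock, triplicate wells, 48 h. Settled cells were fixed with 80% TCA (16% final) and stained with 0.4% SRB. Dye was solubilized in 10 mM Tris and read at 515 nm. Growth was calculated against time-zero and untreated wells.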

[19] = Growth inhibition of human SF295 cells at 10 uM after 48 hrs by sulforhodamine B assay; conditions: SF-295, 48 h, read-out: GI; method in brief: as §1
[20] = Growth inhibition of human NCI-ADR-RES cells at 10 uM after 48 hrs by sulforhodamine B assay; conditions: read-out: GI; method in brief: as §1
MDA-MB-435 = experiment: Growth inhibition of human MDA-MB-435 cells at 10 uM after 48 hrs by sulforhodamine B assay; conditions: MDA-MB-435, 48 h, read-out: GI; method in brief: as §1

COc1ccc(Cc2nnc(Nc3ccc(Cl)cc3)c3ccccc23)cc1
inhibition of growth at 10 µM (NCI-H23): 39%
inhibition of growth at 10 µM (NCI-H322M): 45%
inhibition of growth at 10 µM [1]: < 30%
inhibition of growth at 10 µM (K562): 48%
inhibition of growth at 10 µM (SK-MEL-5): 35%
inhibition of growth at 10 µM (A498): 53%
inhibition of growth at 10 µM [2]: 38%
inhibition of growth at 10 µM [3]: < 30%
inhibition of growth at 10 µM [4]: 35%
inhibition of growth at 10 µM [5]: < 30%
inhibition of growth at 10 µM [6]: 46%
inhibition of growth at 10 µM [7]: 76%
inhibition of growth at 10 µM [8]: 36%
inhibition of growth at 10 µM (MCF7): 36%
inhibition of growth at 10 µM (SN12C): 50%
inhibition of growth at 10 µM [9]: 32%
inhibition of growth at 10 µM [10]: < 30%
inhibition of growth at 10 µM [11]: < 30%
inhibition of growth at 10 µM (HT-29): 50%
inhibition of growth at 10 µM [12]: 42%
inhibition of growth at 10 µM [13]: 37%
inhibition of growth at 10 µM (U-251): 38%
inhibition of growth at 10 µM [14]: < 30%
inhibition of growth at 10 µM (SK-MEL-28): < 30%
inhibition of growth at 10 µM [15]: < 30%
inhibition of growth at 10 µM [16]: 33%
inhibition of growth at 10 µM (T47D): 44%
inhibition of growth at 10 µM [17]: 66%
inhibition of growth at 10 µM (MDA-MB-231): 36%
inhibition of growth at 10 µM [18]: 69%
inhibition of growth at 10 µM (SR): 54%
inhibition of growth at 10 µM [19]: 50%
inhibition of growth at 10 µM [20]: 48%
inhibition of growth at 10 µM (MDA-MB-435): 30%

COc1ccc(Cc2nnc(Nc3ccc(NC(=O)Nc4ccccc4)cc3)c3ccccc23)cc1
inhibition of growth at 10 µM (NCI-H23): < 30%
inhibition of growth at 10 µM (NCI-H322M): < 30%
inhibition of growth at 10 µM [1]: < 30%
inhibition of growth at 10 µM (K562): < 30%
inhibition of growth at 10 µM (SK-MEL-5): < 30%
inhibition of growth at 10 µM (A498): < 30%
inhibition of growth at 10 µM [2]: < 30%
inhibition of growth at 10 µM [3]: < 30%
inhibition of growth at 10 µM [4]: < 30%
inhibition of growth at 10 µM [5]: < 30%
inhibition of growth at 10 µM [6]: < 30%
inhibition of growth at 10 µM [7]: < 30%
inhibition of growth at 10 µM [8]: < 30%
inhibition of growth at 10 µM (MCF7): < 30%
inhibition of growth at 10 µM (SN12C): < 30%
inhibition of growth at 10 µM [9]: 49%
inhibition of growth at 10 µM [10]: < 30%
inhibition of growth at 10 µM [11]: < 30%
inhibition of growth at 10 µM (HT-29): < 30%
inhibition of growth at 10 µM [12]: < 30%
inhibition of growth at 10 µM [13]: < 30%
inhibition of growth at 10 µM (U-251): 32%
inhibition of growth at 10 µM [14]: < 30%
inhibition of growth at 10 µM (SK-MEL-28): < 30%
inhibition of growth at 10 µM [15]: < 30%
inhibition of growth at 10 µM [16]: < 30%
inhibition of growth at 10 µM (T47D): 41%
inhibition of growth at 10 µM [17]: 35%
inhibition of growth at 10 µM (MDA-MB-231): 31%
inhibition of growth at 10 µM [18]: 46%
inhibition of growth at 10 µM (SR): < 30%
inhibition of growth at 10 µM [19]: < 30%
inhibition of growth at 10 µM [20]: < 30%
inhibition of growth at 10 µM (MDA-MB-435): < 30%
